Reference: ChEMBL document CHEMBL1150427, “Hybrids of 1-deoxynojirimycin and aryl-1,2,3-triazoles and biological studies related to angiogenesis” (Bioorg Med Chem, 2008)
Activity calls are given as the source filed them. The rule behind the calls is not given here.

Experiments:
[1] = test system: Geobacillus stearothermophilus; test: (§1) Inhibition of Bacillus stearothermophilus alpha glucosidase
BAEC [2] = test: Inhibition of angiogenesis in BAEC assessed as inhibition of endothelial tube formation at 0.2 mM after 24 hrs; format: functional; details: Bos taurus
How it was run: (§2)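 BAECs were pretreated with compound for 24 h, then resuspended at 3×10⁴ cells/0.1 ml in RPMI 1640 with 10 ng/ml bFGF plus compound; controls received bFGF alone. Cells were layered on polymerised growth-factor-reduced Matrigel and incubated for 8 h at 37 °C in 5% CO₂. Tubes were counted by light microscopy in at least five fields and averaged. Each compound was tested at least twice.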

BAEC [3] = test: Decrease in FITC-labeled phytohemagglutininin-L binding to BAEC at 50 uM after 24 hrs by flow cytometer; format: functional, cell-based; details: Bos taurus
How it was run: (§3)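 Cultured BAECs were exposed to compound (50 µM) for 24 h, harvested and washed in DPBS. About 5×10⁵ cells were incubated in DPBS/1% BSA with 2 µg/mL FITC-labelled Con A or L-PHA for 1 h at 4 °C, washed twice, and fluorescence histograms were recorded by FACS. Each experiment was done at least twice.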

[4] = as §1; parameters: species or system Geobacillus stearothermophilus
BAEC [5] = test: Increase in FITC-labeled concanavalin A binding to BAEC at 50 uM after 24 hrs by flow cytometer; format: functional; details: Bos taurus; how it was run: as §3
[6] = Growth inhibition of BAEC after 48 hrs by MTT assay; parameters: species or system Bos taurus; details: cattle
How it was run: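 BAECs (3×10³ per well) were seeded overnight in RPMI 1640 with 10% FBS, then given compounds at 10⁻⁶–10⁻³ M for 48 h. MTT was added to a final 0.5 mg/mL for 3 h at 37 °C. Formazan was dissolved in DMSO and read at 570 nm. Samples were run in quadruplicate, with at least two independent experiments.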

Bos taurus [7] = species: Bos taurus; test: Inhibition of ERK1/2 phosphorylation in BAEC at 100 uM after 24 hrs by Western blot
How it was run: (§4)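 BAECs were treated at 0, 100 or 200 µM for 24 h, then lysed in RIPA buffer with protease inhibitors. Protein was quantified by micro-BCA. Lysates were separated by SDS–PAGE and transferred to PVDF, then probed overnight at 4 °C with antibodies to cyclin D1, ERK, phospho-ERK and β-actin (loading control). Detection used HRP secondaries and ECL. Experiments were repeated at least twice.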

BAEC [8] = test: Inhibition of cyclin D1 expression in BAEC at 200 uM after 24 hrs by Western blot; format: functional, cell-based; details: Bos taurus; how it was run: as §4
BAEC [9] = test: Inhibition of ERK1/2 levels in BAEC at 100 uM after 24 hrs by Western blot; format: functional, cell-based; details: Bos taurus; how it was run: as §4
BAEC [10] = test: Inhibition of angiogenesis in BAEC assessed as inhibition of endothelial tube formation at 0.1 mM after 24 hrs; format: functional; details: Bos taurus; how it was run: as §2
Bos taurus [11] = species: Bos taurus; test: Inhibition of ERK1/2 phosphorylation in BAEC at 200 uM after 24 hrs by Western blot; how it was run: as §4
[12] = Cell cycle arrest in BAEC assessed as accumulation at S phase at 200 uM after 24 hrs by flow cytometer relative to control; format: functional, cell-based; details: Bos taurus
How it was run: (§5)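 BAECs were seeded overnight in RPMI 1640 with 10% FBS, then exposed to compound for 24 h with a DMSO control. Cells were trypsinised, washed in DPBS and fixed in 70% ethanol at −20 °C for at least 2 h. They were treated with 200 µg/ml RNase A at 25 °C for 30 min, then stained with 50 µg/ml propidium iodide at 4 °C for 30 min. DNA content of 10,000 nuclei was read by flow cytometry, and G0/G1, S and G2/M percentages were derived. Each experiment was run at least twice.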

BAEC [13] = test: Effect on cell cycle of BAEC assessed as induction of G1 phase arrest at 200 uM after 24 hrs by flow cytometer relative to control; format: functional, cell-based; details: Bos taurus; how it was run: as §5
[14] = Cell cycle arrest in BAEC assessed as accumulation at G0/G1 phase at 200 uM after 24 hrs by flow cytometer relative to control; format: functional, cell-based; details: Bos taurus; how it was run: as §5
[15] = Cell cycle arrest in BAEC assessed as accumulation at G2/M phase at 200 uM after 24 hrs by flow cytometer relative to control; format: functional, cell-based; details: Bos taurus; how it was run: as §5
BAEC [16] = test: Inhibition of cyclin D1 expression in BAEC at 100 uM after 24 hrs by Western blot; format: functional, cell-based; details: Bos taurus; how it was run: as §4
BAEC [17] = test: Inhibition of ERK1/2 levels in BAEC at 200 uM after 24 hrs by Western blot; format: functional, cell-based; details: Bos taurus; how it was run: as §4
BAEC [18] = test: Inhibition of stress fiber assembly in BAEC by fluorescence staining with FITC phalloidin; format: functional, cell-based; details: Bos taurus
How it was run: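 BAECs were grown overnight on glass coverslips, then exposed to compound for 24 h. Cells were fixed in 4% paraformaldehyde, permeabilised with 0.1% Triton X-100 and blocked with 1% BSA. F-actin was stained with FITC-phalloidin (2 µg/ml, 30 min) and imaged by confocal microscopy at 40× oil. Experiments were repeated at least twice.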

With `COc1cccc(-c2cnn[nH]2)c1` the Activity [1] was “inactive” and the Activity (BAEC [2]) was “inactive”.
With `OC[C@@H]1[C@@H](O)[C@H](O)[C@@H](O)CN1CCCCCCOc1cccc(-c2cnn[nH]2)c1` the Activity (BAEC [3]) was “inactive”, the IC50 [4] was 2410 nM and the Activity (BAEC [2]) was “inactive”. For the same compound, the Activity (BAEC [5]) was “Active”.
For `OC[C@@H]1[C@@H](O)[C@H](O)[C@@H](O)CN1CCCCOc1cccc(-c2cnn[nH]2)c1`, the Activity (BAEC [3]) was “inactive”, the IC50 [4] was 6070 nM and the Activity (BAEC [2]) was “inactive”. For the same compound, the Activity (BAEC [5]) was “Active”.
In the case of `OC[C@H]1NC[C@H](O)[C@@H](O)[C@@H]1O` [DUVOGLUSTAT], the Activity (BAEC [3]) is reported as “inactive”, the IC50 [4] is reported as 1670 nM and the Activity (BAEC [2]) is reported as “inactive”. The Activity [6] was “Not Active” and the Activity (BAEC [5]) was “Active”.
For `OC[C@@H]1[C@@H](O)[C@H](O)[C@@H](O)CN1CCCCCCCCOc1cccc(-c2cnn[nH]2)c1`, the Activity (BAEC [3]) was “inactive”, the Activity (Bos taurus [7]) was “inactive” and the Activity (BAEC [8]) was “Active”. For the same compound, the IC50 [4] was 1150 nM, the Activity (BAEC [9]) was “inactive” and the Activity (BAEC [10]) was “inactive”. For the same compound, the Activity (BAEC [2]) was “Active”, the Activity (Bos taurus [11]) was “inactive” and the Activity [12] was 3.9%. For the same compound, the Activity (BAEC [13]) was “Active”, the Activity [14] was 87.6% and the Activity [15] was 6.2%. The Activity (BAEC [5]) was “Active”, the Activity (BAEC [16]) was “Active” and the Activity (BAEC [17]) was “inactive”. For the same compound, the Activity (BAEC [18]) was “Active”.
